One test deals with BGC-823. The test can be described thus: Cytotoxicity against human BGC823 cells at 10^-6 M after 96 hrs by MTT assay. The test is classed as functional, cell-based.
The next test has as its system KETR3. The test can be described thus: Cytotoxicity against human Ketr3 cells at 10^-6 M after 96 hrs by MTT assay. The test is classed as functional, cell-based. On the technique in general: Tetrazolium dyes change colour on reduction, which living cells bring about.
The next test deals with A549. The test can be described thus: Cytotoxicity against human A549 cells at 10^-6 M after 96 hrs by MTT assay. It counts as functional, cell-based.
In a further test the test system is Aorta. Description: Vasorelaxant activity in Sprague-Dawley rat […] thoracic aorta assessed as inhibition of phenylephrine-induced vasoconstriction at 10^-6 M relative to control. The test is classed as functional. On the set-up: scale not given: the % may be the effect or the level left. A digest of the protocol:
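Read-out was percent relaxation of phenylephrine-precontracted vessels. Verapamil served as the positive control at the same test concentration.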

The test system of the next test is Bel-7402. The test can be described thus: Cytotoxicity against human Bel7402 cells at 10^-6 M after 96 hrs by MTT assay. The test is classed as functional, cell-based.
In the next test the test system is HCT-8. Description: Cytotoxicity against human HCT8 cells at 10^-6 M after 96 hrs by MTT assay. The test is classed as functional, cell-based.
Another test has as its system Liver microsomes. The test can be described thus: Antioxidant activity against Fe2+-cystine-induced lipid peroxidation in rat liver microsomes at 10^-6 M after 15 mins by thiobarbituric acid method. The test is classed as functional. The conditions noted are these: Microsome. A general note: Liver microsomes are vesicles of endoplasmic reticulum, rich in cytochrome P450 enzymes.

Test [1] has as its system Human immunodeficiency virus 1. Description: Antiviral activity against HIV1 harboring vesicular stomatitis virus glycoprotein infected in human 293T cells assessed as inhibition of viral replication at 10 uM after 48 hrs by luciferase activity based luminometer analysis. The test is classed as functional, organism-based.
The next test concerns MCF7. Description: Cytotoxicity against human MCF7 cells at 10^-6 M after 96 hrs by MTT assay. The test is classed as functional, cell-based.
Test [2] deals with T1, Tyrosine-protein phosphatase non-receptor type 1 (Homo sapiens) (UniProt P18031).
T1 sequence (whole entry): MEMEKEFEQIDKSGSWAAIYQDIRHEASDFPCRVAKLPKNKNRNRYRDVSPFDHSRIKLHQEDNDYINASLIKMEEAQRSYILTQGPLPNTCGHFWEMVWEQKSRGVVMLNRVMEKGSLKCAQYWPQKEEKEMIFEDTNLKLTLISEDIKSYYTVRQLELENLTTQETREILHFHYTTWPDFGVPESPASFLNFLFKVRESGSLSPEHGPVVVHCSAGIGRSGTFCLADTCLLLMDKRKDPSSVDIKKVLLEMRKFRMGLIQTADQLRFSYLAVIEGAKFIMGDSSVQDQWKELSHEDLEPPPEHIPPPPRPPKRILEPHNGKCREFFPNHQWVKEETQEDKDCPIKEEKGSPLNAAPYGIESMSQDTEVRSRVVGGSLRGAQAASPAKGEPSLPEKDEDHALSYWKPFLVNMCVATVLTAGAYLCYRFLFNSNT
The test can be described thus: Inhibition of human recombinant GST-tagged PTP1B assessed as conversion of para-nitrophenyl phosphate to para-nitrophenol at 10^-6 M after 10 mins by microplate spectrophotometer analysis.

Activity calls are given as the source filed them. The calls are words filed in the database; no cut-off is given here.

For `CC(=O)O[C@]12C[C@H](C)[C@H](O)[C@@H]1[C@H]1O[C@]1(C)CC[C@H]1[C@H](/C=C(\C)C2=O)C1(C)C`, the outcome in the test with BGC-823, in the test with KETR3, with A549, with Bel-7402, with HCT-8 and with Liver microsomes was inactive. The result (in [1]; in the test on MCF7) was inactive. In addition, the Activity in the test with Aorta is on record as <30%. The inhibition result in test [2] was “inactive”.

On to `C/C1=C\[C@H]2[C@H](CC[C@@]3(C)O[C@@H]3[C@H]3[C@@H](OC(=O)c4ccccc4)[C@@H](C)C[C@]3(OC(=O)c3ccccc3)C1=O)C2(C)C`, for which the outcome with BGC-823, with KETR3, in the test with A549, in the test on Bel-7402, with HCT-8 and with Liver microsomes was inactive. The outcome (in test [1]; in the test on MCF7) was inactive. Moreover, the Activity with Aorta was <30%. For the same compound, the inhibition entry in test [2] was “inactive”.

Turning to `C/C1=C\[C@H]2[C@@H](O)[C@@H](C)C[C@]2(OC(=O)c2ccccc2)C(=O)/C(C)=C/[C@H]2[C@H](CC1)C2(C)C`, the result in the test on BGC-823, with KETR3, with A549, in the test on Bel-7402, in the test on HCT-8 and with Liver microsomes was inactive. Moreover, the outcome (in [1]; in the test on MCF7) was inactive. Moreover, in the test with Aorta, the Activity turned out to be 42%. The inhibition entry in [2] is “inactive”.

Regarding `CC(=O)O[C@H]1/C(C)=C\C[C@H]2[C@H](/C=C(\C)C(=O)[C@@]3(OC(=O)c4ccccc4)C[C@H](C)[C@H](O)[C@H]13)C2(C)C`, the result with BGC-823, in the test with KETR3, with A549, in the test on Bel-7402, in the test with HCT-8 and in the test on Liver microsomes was inactive. In addition, the outcome (in test [1]; in the test on MCF7) was inactive. In addition, the Activity with Aorta is 50%. The inhibition result in test [2] is “inactive”.

With `C/C1=C/C[C@H]2[C@H](/C=C(\C)C(=O)[C@@]3(OC(=O)/C=C/c4ccccc4)C[C@H](C)[C@@H]4OC(C)(C)O[C@@H]1[C@@H]43)C2(C)C`, the outcome with BGC-823, in the test on KETR3, in the test with A549, in the test with Bel-7402, in the test with HCT-8 and in the test on Liver microsomes was inactive. In the test on MCF7, the result was inactive. In the test on Aorta, the Activity is recorded as <30%. Also, the inhibition entry in test [2] is “inactive”.

For `C/C1=C\[C@H]2[C@@H](OC(=O)/C=C/c3ccccc3)[C@@H](C)C[C@]2(O)C(=O)/C(C)=C/[C@H]2[C@H](CC1)C2(C)C`, the result in the test with BGC-823, with KETR3, in the test on A549, in the test with Bel-7402, in the test on HCT-8 and in the test on Liver microsomes was inactive. The outcome (in test [1]; with MCF7) was inactive. Besides, the Activity in the test with Aorta was <30%. In addition, in test [2], the inhibition entry was “inactive”.

With `CC(=O)O[C@@H]1[C@@H]2[C@H]3O[C@]3(C)CC[C@H]3[C@H](/C=C(\C)C(=O)[C@@]2(OC(C)=O)C[C@@H]1C)C3(C)C`, the result in the test with BGC-823, in the test with KETR3, in the test with A549, with Bel-7402, in the test with HCT-8 and with Liver microsomes was inactive. Also, the result (in test [1]; with MCF7) was inactive. Besides, in the test on Aorta, the Activity is listed as <30%. Besides, the inhibition entry in test [2] was “inactive”.

As to `CC(=O)O[C@@H]1[C@H]2[C@@H](O)/C(C)=C\C[C@H]3[C@H](/C=C(\C)C(=O)[C@@]2(OC(=O)c2ccccc2)C[C@@H]1C)C3(C)C`, the result in the test on BGC-823, in the test with KETR3, with A549, in the test with Bel-7402, in the test on HCT-8 and with Liver microsomes was inactive. The outcome (in [1]; with MCF7) was inactive. Moreover, in the test with Aorta, the Activity came to 48%. Also, in test [2], the inhibition entry was “inactive”.

As for `CC(=O)O[C@@H]1[C@@H]2[C@H]3O[C@]3(C)CC[C@H]3[C@H](/C=C(\C)C(=O)[C@@]2(O)C[C@@H]1C)C3(C)C`, the outcome in the test with BGC-823, in the test with KETR3, in the test on A549, with Bel-7402, in the test with HCT-8 and in the test on Liver microsomes was inactive. The result (in [1]; in the test with MCF7) was inactive. The Activity in the test with Aorta is <30%. Besides, the inhibition entry in test [2] was “inactive”.

In the case of `C/C1=C\[C@H]2[C@H](CC[C@@]3(C)O[C@@H]3[C@H]3[C@@H](OC(=O)/C=C/c4ccccc4)[C@@H](C)C[C@]3(O)C1=O)C2(C)C`, the outcome with BGC-823, in the test with KETR3, in the test with A549, in the test with Bel-7402, in the test on HCT-8 and in the test with Liver microsomes was inactive. The outcome (in [1]; in the test on MCF7) was inactive. Also, in the test on Aorta, the Activity is given as <30%. In addition, in [2], the inhibition result was “inactive”.

Regarding `C/C1=C/C[C@H]2[C@@H](/C=C(\C)C(=O)[C@@]3(OC(=O)c4ccccc4)C[C@H](C)[C@H](O)[C@@H]3[C@@H]1O)C2(C)C`, the Activity with Aorta was determined as 53%. The result in test [1] was inactive.

For `CC(=O)O[C@H]1[C@@H](C)C[C@]2(OC(C)=O)C(=O)/C(C)=C/[C@H]3[C@H](CC/C(C)=C/[C@@H]12)C3(C)C`, the result in the test with BGC-823, in the test on KETR3, in the test on A549, with Bel-7402, with HCT-8 and in the test with Liver microsomes was inactive. In addition, the outcome (in [1]; with MCF7) was inactive. The Activity with Aorta was <30%. Further, the inhibition entry in [2] was “inactive”.

Regarding `C/C1=C\[C@H]2[C@H](CC[C@@]3(C)O[C@@H]3[C@H]3[C@@H](OC(=O)c4ccccc4)[C@@H](C)C[C@]3(O)C1=O)C2(C)C`, the result in the test with BGC-823, in the test with KETR3, in the test with A549, with Bel-7402, with HCT-8 and in the test on Liver microsomes was inactive. In addition, the result (in test [1]; in the test on MCF7) was inactive. In addition, the Activity in the test on Aorta was 48%. For the same compound, the inhibition result in [2] is “inactive”.

As for `CC(=O)O[C@@H]1[C@@H]2[C@H]3O[C@]3(C)CC[C@H]3[C@H](/C=C(\C)C(=O)[C@@]2(OC(=O)c2ccccc2)C[C@@H]1C)C3(C)C`, the result in the test with BGC-823, in the test on KETR3, in the test on A549, with Bel-7402, with HCT-8 and with Liver microsomes was inactive. Besides, the outcome (in test [1]; in the test with MCF7) was inactive. In addition, in the test with Aorta, the Activity came out at 41%. In addition, in test [2], the inhibition entry was “inactive”.

For `COc1ccc(CCN(C)CCCC(C#N)(c2ccc(OC)c(OC)c2)C(C)C)cc1OC` (configuration not stated) [VERAPAMIL], the Activity in the test on Aorta came out at 44%.
